pIC50: −log10 of the molar value. Entries after “also recorded” stand apart in the source; their conditions may differ.
What was measured:
SUGCT [1] = molecular target: T1, SUGCT (Homo sapiens, UniProt Q9HAC7); assay: Fluorometric SUGCT enzyme assay coupled to HMG-CoA reductase; type: biochemical; details: for SUGCT inhibition at 10 μM (in words): repurchased hits
T1 sequence (Q9HAC7 31-438 limits assumed): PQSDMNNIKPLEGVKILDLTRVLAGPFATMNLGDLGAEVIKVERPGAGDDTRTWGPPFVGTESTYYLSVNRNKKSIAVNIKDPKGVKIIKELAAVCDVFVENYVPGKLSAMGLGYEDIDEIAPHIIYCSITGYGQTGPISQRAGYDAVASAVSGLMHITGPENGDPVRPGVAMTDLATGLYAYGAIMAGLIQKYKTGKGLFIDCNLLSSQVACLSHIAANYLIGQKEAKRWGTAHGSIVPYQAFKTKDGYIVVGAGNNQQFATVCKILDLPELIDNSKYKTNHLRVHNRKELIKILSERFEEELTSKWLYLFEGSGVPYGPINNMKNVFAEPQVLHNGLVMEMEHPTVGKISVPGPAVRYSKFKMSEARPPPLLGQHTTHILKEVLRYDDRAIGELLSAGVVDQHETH

[2] = molecular target: T2, human HMG-CoA reductase (HMGCR) (Homo sapiens, UniProt P04035); assay: Spectrophotometric HMGCR counter-screen assay; type: biochemical; details: up to 100 μM
T2 sequence (P04035 426-888): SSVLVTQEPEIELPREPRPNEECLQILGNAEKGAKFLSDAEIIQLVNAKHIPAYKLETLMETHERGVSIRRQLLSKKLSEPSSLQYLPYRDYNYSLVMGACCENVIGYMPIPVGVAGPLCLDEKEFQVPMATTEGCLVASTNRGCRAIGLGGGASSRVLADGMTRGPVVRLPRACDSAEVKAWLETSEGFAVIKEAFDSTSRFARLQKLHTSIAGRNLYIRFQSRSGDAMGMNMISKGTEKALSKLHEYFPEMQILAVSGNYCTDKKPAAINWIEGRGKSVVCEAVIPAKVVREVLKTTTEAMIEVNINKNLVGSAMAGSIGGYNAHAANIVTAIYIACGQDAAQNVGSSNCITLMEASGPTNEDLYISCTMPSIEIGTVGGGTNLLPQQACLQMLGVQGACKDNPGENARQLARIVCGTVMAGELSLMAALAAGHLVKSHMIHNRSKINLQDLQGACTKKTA
Summary of the method: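 Human HMGCR catalytic domain (residues 426–888), N-terminal His-tagged, expressed in E. coli and IMAC-purified. Assay contains 9 U/L HMGCR, 150 μM HMG-CoA, 300 μM NADPH, 4 mM DTT and 0.1% Triton X-100 in 100 mM potassium phosphate, pH 7.4. NADPH consumption is followed by absorbance at 340 nm.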

[3] = system: SUGCT overexpressing GA1 HEK-293 cells; assay: C5DC in SUGCT overexpressing GA1; type: cell-based, human; details: treatment of SUGCT overexpressing GA1 HEK-293 cells
Summary of the method: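 Stable SUGCT overexpression in Flp-In 293 cells by co-transfection with Flp recombinase and selection in 100 μg/ml hygromycin B for 2–3 weeks. GCDH knocked out by CRISPR-Cas9, with single-clone sorting. Cells grown at 37°C, 5% CO2 in DMEM with 10% FBS. Metabolites extracted with cold methanol:acetonitrile:water 5:3:2 overnight at −80°C, then analysed by reverse-phase C18 LC-MS in positive mode.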

SUGCT [4] = molecular target: T1, SUGCT; type: biochemical; details: HMG-CoA as CoA donor, 30 minutes

`O=C(O)CCCC(=O)O` [Glutarate, glutarate] was tested, and the mode of inhibition (SUGCT [1]; with respect to HMG, increases apparent Km for HMG) was “competitive inhibitor”.
`CCCCC(=O)N(Cc1ccc(-c2ccccc2-c2nnn[nH]2)cc1)[C@H](C(=O)O)C(C)C` [Valsartan] was tested, and the “SUGCT inhibition at 10 μM (in words)” value (SUGCT [1]) was “inhibited”, the pIC50 (SUGCT [1]; IC50 (SUGCT inhibition), standard assay, 100 mM potassium phosphate pH 7.4) was 5.42 and the inhibition at 10 µM (SUGCT [1]; read-out: inhibition of SUGCT at 10 μM) was > 50%. For the same compound, the “inhibition of HMGCR” value [2] was “did not inhibit”, the “effect on C5DC / activity in cells” value [3] was “did not observe a decrease in C5DC; also recorded: unable to detect activity” and the “conversion into a CoA ester by SUGCT” value (SUGCT [4]) was “no evidence”.
With `CCCCc1nc(Cl)c(CO)n1Cc1ccc(-c2ccccc2-c2nn[nH]n2)cc1` [losartan] the “activity of Angiotensin II Receptor Blockers on SUGCT (in words)” value (SUGCT [1]; each ARB measured in duplicate at 10 μM) was “inactive”.
With `O=C(O)CCc1nc(-c2ccccc2)c(-c2ccccc2)o1` [oxaprozin] the “SUGCT inhibition at 10 μM (in words)” value (SUGCT [1]) was “inhibited”.
For `CC(C)c1nc(N(C)S(C)(=O)=O)nc(-c2ccc(F)cc2)c1/C=C/[C@@H](O)C[C@@H](O)CC(=O)O` [rosuvastatin], the “result in high throughput screen of FDA approved library” value (SUGCT [1]; screening concentration 100 μM, coupled assay also detects HMGCR inhibitors) was “one of our hits”.
With `CCCCC(=O)N(Cc1ccc(-c2ccccc2-c2nn[nH]n2)cc1)[C@H](C(=O)OCC)C(C)C` [valsartan ethyl ester, Valsartan ethyl ester] the “effect on C5DC / activity in cells” value [3] was “did not observe a decrease in C5DC”.

Source: article PMC10871334 (bioRxiv, 2024)
